Assay results as given in ChEMBL document CHEMBL3525967, “In vitro glucuronidation of the antibacterial triclocarban and its oxidative metabolites” (Drug Metab Dispos, 2012).

Columns and labels:
[1] = Drug metabolism in microsomes (unknown origin) assessed as retention time treated with 10 uM triclocarban by LC-UV-MS method; assay type: ADME, Microsome
[2] = Drug metabolism in cynomolgus monkey liver microsomes assessed as glucuronidation incubated for 5 mins prior to UDPGA addition measured after 5 to 30 mins by LC-UV analysis; assay type: ADME, Macaca fascicularis
Method in brief: (§1)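 Microsomes or Sf-9 Supersomes (5 µg protein in 200 µL 100 mM potassium phosphate pH 7.4) pre-treated with alamethicin on ice 15 min; substrate 10 µM final (2% DMSO), MgCl2 and saccharolactone 10 mM each; 5 min preincubation at 37 °C, then UDPGA to start. Samples taken at 5, 10, 15, 30 min (or 2, 5, 10, 15 min) into ACN with internal standard; LC-UV-ESI-MS/MS.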

[3] = biological target: T1, UDP-glucuronosyltransferase 1A3 (Homo sapiens, UniProt P35503); assay: Drug metabolism assessed as human UGT1A3-mediated glucuronidation expressed in baculovirus infected insect sf9 cells incubated for 5 mins prior to UDPGA addition measured after 5 to 30 mins by LC-UV analysis; assay type: ADME; method in brief: as §1
T1 sequence (P35503 whole entry): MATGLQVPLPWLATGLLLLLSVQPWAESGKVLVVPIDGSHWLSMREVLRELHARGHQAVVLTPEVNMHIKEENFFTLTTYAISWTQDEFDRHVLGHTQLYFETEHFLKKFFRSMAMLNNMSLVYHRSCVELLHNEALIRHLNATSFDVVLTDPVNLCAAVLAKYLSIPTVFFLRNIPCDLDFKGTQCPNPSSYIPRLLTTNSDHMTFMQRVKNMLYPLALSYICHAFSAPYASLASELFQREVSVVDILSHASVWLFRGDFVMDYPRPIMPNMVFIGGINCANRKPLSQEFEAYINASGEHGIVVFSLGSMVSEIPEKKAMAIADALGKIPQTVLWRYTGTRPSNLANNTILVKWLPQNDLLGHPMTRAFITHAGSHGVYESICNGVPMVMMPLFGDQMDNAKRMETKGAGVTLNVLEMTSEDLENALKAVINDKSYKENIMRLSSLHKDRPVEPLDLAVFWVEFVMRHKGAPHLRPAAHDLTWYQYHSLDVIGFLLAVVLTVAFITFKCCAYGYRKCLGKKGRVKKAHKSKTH

[4] = biological target: T2, UDP-glucuronosyltransferase 1A6 (Homo sapiens, UniProt P19224); assay: Drug metabolism assessed as human UGT1A6-mediated glucuronidation expressed in baculovirus infected insect sf9 cells incubated for 5 mins prior to UDPGA addition measured after 5 to 30 mins by LC-UV analysis; assay type: ADME; method in brief: as §1
T2 sequence (P19224 whole entry): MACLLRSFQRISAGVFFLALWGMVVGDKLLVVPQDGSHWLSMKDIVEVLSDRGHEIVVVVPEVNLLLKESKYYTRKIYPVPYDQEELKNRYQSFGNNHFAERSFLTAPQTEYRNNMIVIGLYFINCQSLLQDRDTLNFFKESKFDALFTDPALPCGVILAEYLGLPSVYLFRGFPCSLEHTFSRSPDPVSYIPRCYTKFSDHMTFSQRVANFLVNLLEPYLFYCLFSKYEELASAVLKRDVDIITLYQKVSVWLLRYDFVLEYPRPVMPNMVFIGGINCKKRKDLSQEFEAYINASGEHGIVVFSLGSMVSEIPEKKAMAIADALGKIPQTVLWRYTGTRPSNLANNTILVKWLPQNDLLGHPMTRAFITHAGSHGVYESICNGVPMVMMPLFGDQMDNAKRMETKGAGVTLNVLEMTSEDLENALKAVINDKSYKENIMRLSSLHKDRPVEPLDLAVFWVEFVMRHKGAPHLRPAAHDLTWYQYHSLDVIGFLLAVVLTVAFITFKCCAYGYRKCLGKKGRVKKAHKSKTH

[5] = biological target: T3, UDP-glucuronosyltransferase 1A9 (Homo sapiens, UniProt O60656); assay: Drug metabolism assessed as human UGT1A9-mediated glucuronidation expressed in baculovirus infected insect sf9 cells incubated for 5 mins prior to UDPGA addition measured after 5 to 30 mins by LC-UV analysis; assay type: ADME; method in brief: as §1
T3 sequence (O60656 whole entry): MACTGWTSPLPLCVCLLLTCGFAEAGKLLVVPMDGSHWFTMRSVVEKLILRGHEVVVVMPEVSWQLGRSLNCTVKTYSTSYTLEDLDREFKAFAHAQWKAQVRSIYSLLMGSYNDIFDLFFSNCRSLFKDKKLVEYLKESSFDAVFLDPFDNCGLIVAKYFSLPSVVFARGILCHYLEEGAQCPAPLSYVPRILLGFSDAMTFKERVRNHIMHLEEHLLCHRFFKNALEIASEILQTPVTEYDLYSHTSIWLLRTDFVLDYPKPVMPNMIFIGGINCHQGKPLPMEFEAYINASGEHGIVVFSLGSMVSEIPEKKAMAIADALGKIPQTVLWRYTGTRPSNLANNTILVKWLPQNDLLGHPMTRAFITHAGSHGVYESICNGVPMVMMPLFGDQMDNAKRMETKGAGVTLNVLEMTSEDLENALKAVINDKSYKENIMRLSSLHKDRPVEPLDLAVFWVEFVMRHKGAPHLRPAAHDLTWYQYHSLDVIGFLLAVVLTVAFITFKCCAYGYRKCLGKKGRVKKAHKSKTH

[6] = biological target: T4, UDP-glucuronosyltransferase 2B7 (Homo sapiens, UniProt P16662); assay: Drug metabolism assessed as human UGT2B7-mediated glucuronidation expressed in baculovirus infected insect sf9 cells incubated for 5 mins prior to UDPGA addition measured after 5 to 30 mins by LC-UV analysis; assay type: ADME; method in brief: as §1
T4 sequence (P16662 whole entry): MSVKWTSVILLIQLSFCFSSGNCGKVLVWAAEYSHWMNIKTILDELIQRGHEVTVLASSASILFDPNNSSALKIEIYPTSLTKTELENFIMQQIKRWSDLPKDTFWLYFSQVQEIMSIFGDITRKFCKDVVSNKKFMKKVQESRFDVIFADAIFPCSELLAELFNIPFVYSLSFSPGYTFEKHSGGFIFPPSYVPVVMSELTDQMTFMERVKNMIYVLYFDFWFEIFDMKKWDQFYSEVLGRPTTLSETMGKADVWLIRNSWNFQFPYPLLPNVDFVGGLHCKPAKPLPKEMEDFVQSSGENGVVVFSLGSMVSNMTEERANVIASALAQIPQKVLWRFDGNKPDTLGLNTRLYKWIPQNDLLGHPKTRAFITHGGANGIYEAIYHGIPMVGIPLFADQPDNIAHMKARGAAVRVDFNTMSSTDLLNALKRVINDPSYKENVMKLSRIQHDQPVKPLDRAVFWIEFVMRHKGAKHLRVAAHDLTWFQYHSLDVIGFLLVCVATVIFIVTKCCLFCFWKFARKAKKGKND

For `O=C(Nc1ccc(Cl)c(Cl)c1)Nc1ccc(Cl)cc1O`, the Retention_time [1] was 6.81 min, the Drug metabolism [2] was 22800 pmol/min/mg and the Drug metabolism [3] was 390 pmol/min/mg. The Drug metabolism [4] was “metabolite_not_detected”, the Drug metabolism [5] was 1200 pmol/min/mg and the Drug metabolism ([6]; BLD = below limit of detection) was “BLD”.
Compound `O=C(Nc1ccc(Cl)cc1)Nc1cc(Cl)c(Cl)cc1O` has a Retention_time [1] of 7.45 min, a Drug metabolism [2] of 16300 pmol/min/mg and a Drug metabolism [3] of 410 pmol/min/mg. For the same compound, the Drug metabolism [4] was “metabolite_not_detected”, the Drug metabolism [5] was 2400 pmol/min/mg and the Drug metabolism ([6]; BLD = below limit of detection) was “BLD”.
`O=C(Nc1ccc(Cl)c(O)c1)Nc1ccc(Cl)c(Cl)c1` gave a Retention_time [1] of 4.61 min, a Drug metabolism [2] of 9500 pmol/min/mg and a Drug metabolism [3] of 540 pmol/min/mg. For the same compound, the Drug metabolism [4] was “metabolite_not_detected”, the Drug metabolism [5] was 840 pmol/min/mg and the Drug metabolism [6] was “metabolite_not_detected”.
